Assay outcomes (PubChem BioAssay)
PHOSPHO1 inh – PubChem AID 1565 | inhibition, % at 13.3 µM | 1.1% of 290,000 active | recombinant PHOSPHO1, absorbance phosphatase assay | Phosphoethanolamine/phosphocholine phosphatase (Homo sapiens), Q8TCT1; in the data active means inhibition above about 60%
Tb MetRS inh – T. brucei MetRS inhibitors, primary screen, biochemical, luminescence; methionyl-tRNA synthetase (Trypanosoma brucei brucei); purified T. brucei MetRS, ATP depletion, Kinase-Glo luminescence; inhibition, % at 11.9 µM; 0.4% of 360,000 active; AID 624268, 2012;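 active means inhibition above a per-plate cutoff of the control wells' mean inhibition plus 3 SD, cut at about 5.5% in these data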;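 further: 0% = DMSO wells median and 100% = median of wells with control inhibitor compound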
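Test system – parasite MetRS enzyme · Reagent – substrates ATP, L-methionine and bulk Escherichia coli tRNA · Doses – 11.9 µM compound single dose, 0.9% DMSO · Times – 15 min enzyme-compound preincubation, 2 h reaction, 10 min detection, 25 °C · Signal – Kinase-Glo luminescence, ATP depletion format · Controls – DMSO-only wells as low control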
p-CIP stab down – p/CIP-EGFP fusion destabilizers, primary screen, fluorescence, F442A cells | 0.01% of 290,000 active | 16 h | decrease of EGFP signal, % at 10 µM;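 active means EGFP signal decrease of at least 30% at 10 µM or well 3 SD below plate mean, unless failing retest; inactive means the rest, including hits failing retest or dose response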
A3A deaminase – APOBEC3A ssDNA deaminase inhibitors, primary screen, selectivity assay for APOBEC3G inhibitor project, biochemical, FAM/TAMRA oligo cleavage fluorescence; DNA dC->dU-editing enzyme APOBEC-3A (Homo sapiens), P31941; recombinant A3A, FAM/TAMRA ssDNA deamination fluorescence; inhibition, % at 20 µM; 0.41% of 330,000 active; AID 493011, 2011;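 active means at least 40% inhibition at 20 µM here, with at most 30% in a related deaminase screen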;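 further: plate controls were A3A with DMSO for no effect and wells lacking A3A enzyme for full effect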
Target sequence (P31941 whole entry, looked up): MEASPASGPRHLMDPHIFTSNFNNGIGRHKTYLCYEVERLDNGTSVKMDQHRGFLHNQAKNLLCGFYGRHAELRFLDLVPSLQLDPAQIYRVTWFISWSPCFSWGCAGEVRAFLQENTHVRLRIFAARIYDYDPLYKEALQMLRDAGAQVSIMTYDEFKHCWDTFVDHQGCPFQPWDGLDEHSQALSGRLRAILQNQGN
APOBEC3G inh – APOBEC3G DNA deaminase inhibitors, primary screen, biochemical, fluorescence, single-stranded DNA substrate, uHTS; recombinant A3G, ssDNA deamination FAM/TAMRA fluorescence; inhibition, % at 20 µM; 0.28% of 330,000 active; AID 493012, 2011;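 active means inhibition of at least 40% at 20 µM, with no more than 30% in the related APOBEC3A deaminase screen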;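 further: plate controls were DMSO wells with A3G for no effect and wells lacking A3G enzyme for full effect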
Target sequence (Q9HC16 whole entry, looked up): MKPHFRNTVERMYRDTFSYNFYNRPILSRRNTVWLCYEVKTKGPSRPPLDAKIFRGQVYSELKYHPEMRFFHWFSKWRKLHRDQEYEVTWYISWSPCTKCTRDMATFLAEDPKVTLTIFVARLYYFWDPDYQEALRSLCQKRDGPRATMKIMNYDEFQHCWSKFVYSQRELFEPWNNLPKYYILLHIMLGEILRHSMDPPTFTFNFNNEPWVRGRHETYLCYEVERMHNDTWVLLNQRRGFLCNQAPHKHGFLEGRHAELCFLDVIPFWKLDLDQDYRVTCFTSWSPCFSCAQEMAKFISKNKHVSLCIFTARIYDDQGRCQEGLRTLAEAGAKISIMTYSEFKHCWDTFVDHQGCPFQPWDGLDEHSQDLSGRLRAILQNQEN
APOBEC3G confirm – APOBEC3G deaminase inhibitor retest, confirmation, biochemical, fluorescence, single-stranded DNA substrate, single concentration. recombinant A3G ssDNA deaminase, UDG/FAM-TAMRA fluorescence. shares compounds with APOBEC3G inh. inhibition, % at 20 µM. 72% of 890 active. AID 493152, 2011;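 active means inhibition reaching a set limit in any replicate at 20 µM, the limit being 80% of the first screen's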
UDG A3G counter – E. coli UDG inhibitors, confirmation, counter-screen for APOBEC3G inhibitor project, biochemical, single concentration, fluorescence, FAM/TAMRA oligo | inhibition, % at 20 µM | UDG counterscreen | AID 504715, 2011 | 710 tested, under 10 active | shares compounds with APOBEC3G inh;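 active means compounds giving 40% or more inhibition at 20 µM in any one of the three replicates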;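 further: plate controls were DMSO wells with UDG and oligo for no effect and DMSO wells lacking both for full effect; inhibitors lower the FAM signal released by uracil excision and alkaline cleavage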
* marks the source's active call; other numbers are inactive results. An excerpt weighted towards active compounds, which were near 1.8% of everything screened.

For CCOc1ccc(NC(=O)Cn2sc3nc(C)cc(C)c3c2=O)cc1 the results were PHOSPHO1 inh -102, Tb MetRS inh 0, p-CIP stab down -14, A3A deaminase -1, APOBEC3G inh 80*, APOBEC3G confirm 49* and UDG A3G counter -3.
`Cc1ccc(NC(=O)Cn2sc3nc(C)cc(C)c3c2=O)c(Cl)c1` gave PHOSPHO1 inh -130, Tb MetRS inh -1, p-CIP stab down -13, A3A deaminase -8, APOBEC3G inh 72*, APOBEC3G confirm 92* and UDG A3G counter -1.
`CCc1ccc(/C=N\NC(=O)c2ccc(Br)o2)s1` gave PHOSPHO1 inh 12, Tb MetRS inh 0, p-CIP stab down 2, A3A deaminase -2 and APOBEC3G inh -5.
Screening CCOC(=O)/C=C/C(=O)Nc1cccc([N+](=O)[O-])c1 returned PHOSPHO1 inh -7, Tb MetRS inh 0, p-CIP stab down -1, A3A deaminase 4, APOBEC3G inh 40*, APOBEC3G confirm 64* and UDG A3G counter 4.
COc1ccccc1/C=C/C=N/n1c(-c2ccccn2)n[nH]c1=S was read as PHOSPHO1 inh 16, Tb MetRS inh -1, p-CIP stab down 2, A3A deaminase -4, APOBEC3G inh 45*, APOBEC3G confirm 88* and UDG A3G counter -4.
For COC(=O)[C@H](CCSC)NC(=O)c1cc2c(cn1)[nH]c1ccccc12 the results were PHOSPHO1 inh -130, Tb MetRS inh 2, p-CIP stab down 5, A3A deaminase 16, APOBEC3G inh 57*, APOBEC3G confirm 56* and UDG A3G counter -1.
`COc1ccc(Cl)cc1NC(=O)C1CC(c2ccccc2O)=NO1` (stereo not given) gave PHOSPHO1 inh 30, Tb MetRS inh -1, p-CIP stab down -9, A3A deaminase -2 and APOBEC3G inh -4.
Screening CN(C)S(=O)(=O)c1cccc(-n2sc3ccccc3c2=O)c1 returned PHOSPHO1 inh 6, Tb MetRS inh 1, p-CIP stab down -2, A3A deaminase -3, APOBEC3G inh 85*, APOBEC3G confirm 93* and UDG A3G counter -2.
Screening Cn1c(Cc2cccs2)nnc1SCC(=O)Nc1ccc(F)cc1F returned Tb MetRS inh 0, A3A deaminase 4 and APOBEC3G inh -8.
`Cc1ccc(CN2C(=O)c3ccccc3C2c2nnnn2-c2c(C)cccc2C)cc1` (stereo not given) gave Tb MetRS inh -1.
For CCc1ccc(NC(=O)CSc2nc(=O)n(CCCN(C)C)c3c2CCC3)cc1 the results were Tb MetRS inh 0, A3A deaminase -1, APOBEC3G inh 65*, APOBEC3G confirm -7 and UDG A3G counter 1.
O=C(CN1CCN(c2ccccc2)CC1)N/N=C/c1cccc(F)c1 was read as PHOSPHO1 inh -9, Tb MetRS inh -1, p-CIP stab down -6, A3A deaminase 1 and APOBEC3G inh -1.
Cc1ccc(NC(=O)C(C)SCC(=O)Nc2ccc(F)cc2)cc1S(=O)(=O)N1CCOCC1 (stereo not given) was read as Tb MetRS inh 0, A3A deaminase 4 and APOBEC3G inh -1.
`CCOC(=O)c1c(NC(=O)CSc2nnnn2-c2ccc(OC)cc2)sc(C)c1C` gave PHOSPHO1 inh 87*, Tb MetRS inh -1, p-CIP stab down -5, A3A deaminase -1, APOBEC3G inh 45*, APOBEC3G confirm 77* and UDG A3G counter -3.
For O=C(CCS(=O)(=O)c1cccs1)N1CCN(c2ccc(F)cc2)CC1 the results were PHOSPHO1 inh 18, Tb MetRS inh 0, p-CIP stab down -1, A3A deaminase 3 and APOBEC3G inh 2.
`N#Cc1c(-c2ccccc2F)cc(C2CC2)nc1SCC(=O)c1cccs1` gave PHOSPHO1 inh -9, Tb MetRS inh -1, p-CIP stab down -24, A3A deaminase 3 and APOBEC3G inh -8.
Screening Cc1ccc(-n2sc3ccccc3c2=O)cc1S(=O)(=O)N1CCCCC1 returned PHOSPHO1 inh 30, Tb MetRS inh 0, p-CIP stab down 2, A3A deaminase 1, APOBEC3G inh 75* and APOBEC3G confirm 73*.
`Cc1nc2c(=O)[nH]c(=S)n(C)c2nc1C` gave PHOSPHO1 inh -18, Tb MetRS inh 0, p-CIP stab down 8, A3A deaminase -2, APOBEC3G inh 52*, APOBEC3G confirm 20 and UDG A3G counter -35.
COC(=O)c1sc(NC(=O)c2cc(-c3ccccc3)nc3ccccc23)c(C#N)c1C was read as PHOSPHO1 inh 96*, Tb MetRS inh 0, p-CIP stab down 1, A3A deaminase 0, APOBEC3G inh 64*, APOBEC3G confirm 58* and UDG A3G counter 3.
Screening CC(C)Cn1c(N)c(C(=O)COC(=O)Cc2cccc(C(F)(F)F)c2)c(=O)n(C)c1=O returned Tb MetRS inh 0, A3A deaminase 2 and APOBEC3G inh 0.
For Cc1ccc2nc(SCC(=O)N(C)C3CCS(=O)(=O)C3)[nH]c2c1 (stereo not given) the results were Tb MetRS inh 0, A3A deaminase -3 and APOBEC3G inh -8.
`S=c1nc(C2CCCCC2)[nH][nH]1` gave PHOSPHO1 inh -11, Tb MetRS inh -1, p-CIP stab down -2, A3A deaminase 1, APOBEC3G inh 43*, APOBEC3G confirm 87* and UDG A3G counter -5.
For CSS(=O)(=O)c1cccc2cccnc12 the results were PHOSPHO1 inh 44, Tb MetRS inh 0, p-CIP stab down -19, A3A deaminase 1, APOBEC3G inh 78*, APOBEC3G confirm 77* and UDG A3G counter 0.
For S=c1[nH]nc(-c2ccco2)n1-c1ccc(Br)cc1 the results were Tb MetRS inh -1, A3A deaminase -1, APOBEC3G inh 42*, APOBEC3G confirm 69* and UDG A3G counter -3.
`O=C(CCCCl)OCc1cn(-c2ccc(Cl)cc2)nn1` gave PHOSPHO1 inh 16, Tb MetRS inh -1, p-CIP stab down -4, A3A deaminase 4 and APOBEC3G inh 1.
Screening CCn1c(-c2cc3c(C(F)(F)F)nn(C)c3s2)n[nH]c1=S returned PHOSPHO1 inh 37, Tb MetRS inh 0, p-CIP stab down 0, A3A deaminase -8, APOBEC3G inh 41*, APOBEC3G confirm 63* and UDG A3G counter -2.
